Measured values gathered from unrelated publications.
Lines come from different studies, so protocols differ.

SMILES | host | sample | route | dose | notes | Cmax
Cc1cc(-c2ccnc3[nH]cc(F)c23)cc(F)c1[C@@]1(O)[C@H](C)CN(C(=O)CN)C[C@@H]1C | male CD-1 mouse | plasma | intravenous | 1 mg/kg | – | 1980 ng/mL
Cc1ncsc1-c1ccc([C@H](CC(=O)N2CC3(C2)CN(c2ccc(C#Cc4ccc(C(=O)N5CCC(n6cc(-c7ccc8c(c7)CCN8C(=O)Cc7cccc(OC(F)(F)F)c7)c7c(N)ncnc76)CC5)cc4)cn2)C3)NC(=O)[C@@H]2C[C@@H](O)CN2C(=O)[C@@H](NC(=O)C2(F)CC2)C(C)(C)C)cc1 | male C57BL/6 mouse | plasma | intravenous | 1 mg/kg | – | 19000 ng/mL
NCc1ccc(-c2nn(Cc3ccncc3)c3ccccc23)o1 | male CD-1 mouse | plasma | oral | 10 mg/kg | – | 168 ng/mL
Cc1ncsc1-c1ccc([C@H](C)NC(=O)[C@@H]2C[C@@H](O)CN2C(=O)[C@@H](NC(=O)CCCCCCCCC(=O)N2CCC(n3cc(-c4ccc5c(c4)CCN5C(=O)Cc4cccc(OC(F)(F)F)c4)c4c(N)ncnc43)CC2)C(C)(C)C)cc1 | male C57BL/6 mouse | plasma | intravenous | 1 mg/kg | – | 3420 ng/mL
OCc1ccc(-c2nn(Cc3ccccc3)c3ccccc23)o1 | male CD-1 mouse | plasma | intraperitoneal | 30 mg/kg | – | 5540 ng/mL
CC(C)(C)c1sc2ncnc(Oc3c(F)cccc3OC(F)(F)F)c2c1-c1ccc(Cl)cc1 | mouse | plasma | oral | 30 mg/kg | single dose | 10300 ng/mL
Cc1cc(-c2ccnc3[nH]cc(F)c23)cc(F)c1[C@@]1(O)[C@H](C)CN(C2CCS(=O)(=O)CC2)C[C@@H]1C | male CD-1 mouse | plasma | oral | 3 mg/kg | – | 750 ng/mL
O=C1CCC(N2Cc3cc(C4CCN(Cc5ccccc5)CC4)ccc3C2=O)C(=O)N1 (stereo not drawn) | male CD-1 mouse | plasma | oral | 3 mg/kg | – | 273 ng/mL
Cc1ncsc1-c1ccc([C@H](CC(=O)N2CCN(c3ccc(C#Cc4ccc(C(=O)N5CCC(n6cc(-c7ccc8c(c7)CCN8C(=O)Cc7cccc(OC(F)(F)F)c7)c7c(N)ncnc76)CC5)cc4)cn3)CC2)NC(=O)[C@@H]2C[C@@H](O)CN2C(=O)[C@@H](NC(=O)C2(F)CC2)C(C)(C)C)cc1 | male C57BL/6 mouse | plasma | intravenous | 1 mg/kg | – | 19600 ng/mL
C=CCn1c(=O)c2cnc(Nc3ccc(N4CCN(C)CC4)cc3)nc2n1-c1ccc2c(n1)[C@@](O)(CC)CC2 | mouse | plasma | oral | 60 mg/kg | – | 10.5 µM
COC1=CC(c2ccc[nH]2)=N/C1=C\c1[nH]c(Cc2ccc(OC(F)(F)F)cc2)cc1Cc1ccc(OC(F)(F)F)cc1 | male CD-1 mouse | liver | oral | 40 mg/kg | single dose | 20300 ng/mL
CN(C)C(=O)c1cc2cnc(Nc3ccc(-c4ccc5c(=O)cc(N6CCOCC6)oc5c4)cc3)nc2n1C1CCCC1.Cl | BALB/c mouse | plasma | intravenous | 2 mg/kg | – | 3690 ng/mL
C[C@@H](CN1CCC(n2c(=O)[nH]c3cc(Cl)ccc32)CC1)NC(=O)c1ccc2ccccc2c1 | male CD-1 mouse | brain | intravenous | 1 mg/kg | single dose | 0.236 ng/mL
OCc1nc2ccc(NCc3ccc(C(F)(F)F)cc3)cc2[nH]1 | male BALB/c mouse | plasma | intravenous | 1 mg/kg | – | 378 ng/mL
COCC(=O)N1CCc2[nH]c3c(Cl)c(Cl)ccc3c2[C@@H]1C | C57BL/6 mouse | blood | oral | 20 mg/kg | – | 3.47 µM
NCc1ccc(-c2nn(Cc3ccccc3)c3ccccc23)o1 | male CD-1 mouse | plasma | intraperitoneal | 30 mg/kg | – | 4030 ng/mL
CCOC(=O)c1c(NC(=O)CNC(C)C)sc2c1CCCCC2 | male mouse | plasma | intraperitoneal | 5 mg/kg | single dose | 193 ng/mL
Cc1nc2ccc(OCc3ccc(C(F)(F)F)cc3)cc2[nH]1 | male BALB/c mouse | plasma | oral | 10 mg/kg | – | 5890 ng/mL
COC1=CC(c2ccc[nH]2)=N/C1=C\c1cc(Cc2ccc(OC(F)(F)F)cc2)c(C)[nH]1.Cl | male CD-1 mouse | liver | oral | 40 mg/kg | single dose | 2660 ng/mL
NCc1cc2c(cc1F)C(=O)N(C1CCC(=O)NC1=O)C2 (stereo not drawn) | male CD-1 mouse | plasma | oral | 10 mg/kg | – | 97.2 ng/mL
Cc1ccc(OCC(=O)N[C@@H](Cc2c[nH]c3ccccc23)C(=O)OC(C)C)cc1 | male Sprague-Dawley mouse | plasma | intravenous | 10 mg/kg | – | 1840 ng/mL
